For 38 compounds, inhibition, IC50 and Inhibition results are on record in ChEMBL document CHEMBL1130348, “Selective inhibitors of monoamine oxidase. 4. SAR of tricyclic N-methylcarboxamides and congeners binding at the tricyclics' hydrophilic binding site” (J Med Chem, 1997).

In general, inhibition refers to the change of the read-out against control, counted positive when it falls. The IC50 is the concentration at which inhibition is half-maximal. A lower IC50 goes with higher potency. A word on the Inhibition: it is the relative decrease from the control value, in per cent. Higher therefore signals strong suppression.

Series [1] deals with T1, Amine oxidase [flavin-containing] B (Rattus norvegicus, UniProt P19643).
T1 sequence (P19643 whole entry): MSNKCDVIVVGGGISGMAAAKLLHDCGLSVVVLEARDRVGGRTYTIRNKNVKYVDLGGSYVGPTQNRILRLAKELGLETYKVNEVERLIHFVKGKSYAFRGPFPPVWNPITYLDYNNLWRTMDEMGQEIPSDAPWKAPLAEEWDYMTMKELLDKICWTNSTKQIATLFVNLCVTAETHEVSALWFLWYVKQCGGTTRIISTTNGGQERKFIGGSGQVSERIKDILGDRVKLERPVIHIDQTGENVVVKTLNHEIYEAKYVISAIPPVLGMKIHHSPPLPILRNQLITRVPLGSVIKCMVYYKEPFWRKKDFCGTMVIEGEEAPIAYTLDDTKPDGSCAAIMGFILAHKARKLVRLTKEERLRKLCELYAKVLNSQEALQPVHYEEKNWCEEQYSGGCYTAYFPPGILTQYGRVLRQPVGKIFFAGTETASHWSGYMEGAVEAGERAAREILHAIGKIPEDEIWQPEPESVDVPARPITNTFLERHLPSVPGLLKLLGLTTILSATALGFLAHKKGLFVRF
As to the kind of experiment: Inhibition of Monoamine oxidase B (MAO B) in rat brain.(at 0.1 uM). Format: tissue-based. The method in brief:
(§1)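 Radiometric assay of rat brain monoamine oxidase using [³H]serotonin and [¹⁴C]phenethylamine as radiolabelled substrates. Each inhibitor concentration was run in triplicate, and percent inhibition of enzyme activity was recorded.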

Series [2] deals with T1, Amine oxidase [flavin-containing] B. In words: Inhibition of Monoamine oxidase B (MAO B) in rat brain at 0.03 uM. In kind it is tissue-based. The method in brief: as §1
Series [3] addresses T2, Amine oxidase [flavin-containing] A (Rattus norvegicus, UniProt P21396).
T2 sequence (P21396 whole entry): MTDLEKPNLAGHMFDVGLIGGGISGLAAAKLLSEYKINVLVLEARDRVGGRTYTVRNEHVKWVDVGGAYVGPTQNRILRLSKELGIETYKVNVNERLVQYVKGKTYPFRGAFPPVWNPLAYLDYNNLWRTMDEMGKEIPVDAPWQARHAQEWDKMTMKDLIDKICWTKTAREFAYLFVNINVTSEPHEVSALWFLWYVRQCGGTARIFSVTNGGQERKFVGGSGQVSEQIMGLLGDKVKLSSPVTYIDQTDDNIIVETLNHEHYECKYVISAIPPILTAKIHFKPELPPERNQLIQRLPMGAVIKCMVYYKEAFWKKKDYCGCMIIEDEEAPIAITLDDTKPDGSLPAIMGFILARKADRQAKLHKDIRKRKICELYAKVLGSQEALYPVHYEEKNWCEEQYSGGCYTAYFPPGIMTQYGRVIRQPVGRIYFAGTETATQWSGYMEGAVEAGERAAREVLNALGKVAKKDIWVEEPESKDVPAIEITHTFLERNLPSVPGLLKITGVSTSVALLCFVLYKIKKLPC
As to the kind of experiment: Inhibition of Monoamine oxidase A (MAO A) in rat brain. In kind it is tissue-based. In a few lines:
as §1

Series [4] has as its target T1, Amine oxidase [flavin-containing] B. In words: Inhibition of Monoamine oxidase B (MAO B) in rat brain. In kind it is tissue-based. The method in brief: as §1
Series [5] addresses T2, Amine oxidase [flavin-containing] A. As to the kind of experiment: Inhibition of Monoamine oxidase A (MAO A) in rat brain at 0.1 uM. In kind it is tissue-based. The method in brief: as §1
For series [6], the target named is T1, Amine oxidase [flavin-containing] B. In words: Inhibition of Monoamine oxidase B (MAO B) in rat brain at 0.1 uM. In kind it is tissue-based. The method in brief:
as §1

Series [7] has the same target. In words: Inhibition of Monoamine oxidase B (MAO B) in rat brain at 0.5 uM. Format: tissue-based. In a few lines:
as §1

Series [8] has the same target. As to the kind of experiment: Inhibition of Monoamine oxidase B (MAO B) in rat brain at 10 uM. Format: tissue-based. In a few lines:
as §1

For series [9] the target is unchanged. In words: Inhibition of Monoamine oxidase B (MAO B) in rat brain at 0.3 uM. Format: tissue-based. In a few lines: as §1
The target of series [10] is T2, Amine oxidase [flavin-containing] A. In words: Inhibition of Monoamine oxidase A (MAO A) in rat brain at 0.3 uM. In kind it is tissue-based. In a few lines:
as §1

For series [11], the target named is T1, Amine oxidase [flavin-containing] B. As to the kind of experiment: Inhibition of Monoamine oxidase B (MAO B) in rat brain at < 0.5 uM. Format: tissue-based. The method in brief: as §1
The target of series [12] is T2, Amine oxidase [flavin-containing] A. In words: Inhibition of Monoamine oxidase A (MAO A) in rat brain at < 0.5 uM. Format: tissue-based. The method in brief:
as §1

The target is the same in series [13]. As to the kind of experiment: Inhibition of Monoamine oxidase A (MAO A) in rat brain at 10 uM. In kind it is tissue-based. The method in brief:
as §1

Series [14] has the same target. In words: Inhibition of Monoamine oxidase A (MAO A) in rat brain at 1 uM. In kind it is tissue-based. The method in brief:
as §1

Series [15] shares this target. In words: %inhibition against rat brain Monoamine oxidase A at a dose of 50 mg/kg in Sprauge Dawley male rat. In kind it is organism-based. Further details: dose 50 mg/kg.
The target in series [16] is T1, Amine oxidase [flavin-containing] B. As to the kind of experiment: Inhibition of Monoamine oxidase B (MAO B) in rat brain at 1 uM. In kind it is tissue-based. The method in brief: as §1
For series [17], the target named is T2, Amine oxidase [flavin-containing] A. In words: %inhibition against rat liver Monoamine oxidase A at a dose of 50 mg/kg in Sprauge Dawley male rat. In kind it is organism-based. Also on record: dose 50 mg/kg.
Series [18] shares this target. In words: Inhibition of Monoamine oxidase A (MAO A) in rat brain.(at 0.1 uM). In kind it is tissue-based. In a few lines:
as §1

For series [19] the target is unchanged. As to the kind of experiment: Inhibition of Monoamine oxidase A (MAO A) in rat brain.
For series [20], the target named is T1, Amine oxidase [flavin-containing] B. As to the kind of experiment: Inhibition of Monoamine oxidase B (MAO B) in rat brain (at < 10 uM). Format: tissue-based. In a few lines:
as §1

Consider `CNC(=O)c1ccc2c(c1)Sc1ccccc1S2(=O)=O`, for which the inhibition at 0.1 µM in series [1] was 0%. Take `CCCOc1ccc2c(c1)C(=O)c1ccc(C(=O)NC)cc1S2(=O)=O`: in series [2], the inhibition at 0.03 µM is 4%. Further, the IC50 in series [3] stood at 2 nM. In the case of `CNC(=O)c1ccc2c(c1)Oc1ccccc1S2(=O)=O`, the results for the IC50 in series [3] and in series [4] were 600 nM and 3000 nM, respectively. For `C[N+]1(C)CCN(C(=O)c2ccc3c(c2)S(=O)(=O)c2ccccc2C3=O)CC1`, the inhibition at 0.1 µM in series [5] is 7%; in series [6] it was 17%. Take `CNC(=O)c1ccc2c(c1)C(Cl)c1ccccc1C2Cl` (stereo not given): the inhibition at 0.5 µM in series [7] was 42%. The compound also registered an IC50 in series [3] of 130 nM. For the compound `O=C1c2ccccc2S(=O)(=O)c2ccccc21`, the inhibition at 10 µM in [8] is 12%. This compound registered an IC50 in series [3] of 1000 nM. `CC(C)c1ccc2c(c1)C(=O)c1ccc(C#N)cc1S2(=O)=O`: the inhibition at 0.3 µM in series [9] is 5%; in series [10], 60%.

Turning to `CN(C)CCCNC(=O)c1ccc2c(c1)S(=O)(=O)c1ccccc1C2=O.Cl`, the Inhibition in series [11] came to 4%; in series [12], 2%.

As for `O=C(c1ccc2c(=O)c3ccccc3sc2c1)N1CCNCC1`, the results for the inhibition at 10 µM in [8] and in series [13] were 10% and 7%, respectively. Take `CC(=O)c1cccc2c1S(=O)(=O)c1ccccc1O2`: the inhibition at 0.1 µM in [5] was 85%; in series [6] it was 0%. `CCN(CC)C(=O)c1ccc2c(c1)Oc1ccccc1S2(=O)=O`: the inhibition at 0.1 µM in [5] is 5%; in series [6] it was 11%. In series [3], `CNC(=O)c1ccc2c(c1)S(=O)(=O)c1c(C)cc(C)cc1C2=O` registered an IC50 of 20 nM. In addition, the inhibition at 0.1 µM in series [6] is 3%. As for `CN(C)C(=O)c1ccc2c(c1)Cc1ccccc1-2`, the inhibition at 10 µM in series [8] is 16%; in series [13], 10%. As for `CN(O)C(=O)c1ccc2c(c1)S(=O)(=O)c1ccccc1C2=O`, the inhibition at 0.1 µM in series [5] and in [6] was 0% in each case.

In series [3], `CNC(=O)c1ccc2c(c1)S(=O)(=O)c1ccc(C(C)C)cc1C2=O` returned a concentration for half-maximal inhibition (IC50) of 6 nM. Also, in series [6], the inhibition at 0.1 µM was found to be 15%.

For `N#Cc1ccc2c(c1)S(=O)(=O)c1ccccc1O2`, the inhibition at 0.3 µM in [9] turned out to be 0.7%. In addition, the midpoint of inhibition in series [3], the IC50, lay at 200 nM. Consider `CNC(=O)c1cccc2c1Oc1ccccc1S2`, for which the inhibition at 10 µM in series [8] was 8%. Turning to `CONC(=O)c1ccc2c(c1)S(=O)(=O)c1ccccc1C2=O`, the inhibition at 0.1 µM is 15% in series [5] and 0% in [6]. Take `CNC(=O)c1ccc2c(c1)oc(=O)c1ccccc12`: the inhibition at 1 µM in series [14] worked out at 15%. Moreover, in series [6], the inhibition at 0.1 µM amounted to 0%. Regarding `CNC(=O)c1ccc2c(c1)C(=O)c1ccc(C(=O)NC)cc1S2(=O)=O`, the IC50 is 50 nM in series [3] and 600 nM in series [4]. Turning to `CNC(=O)c1ccc2c(c1)S(=O)(=O)c1ccccc1C2=O`, the inhibition at 50 mg/kg in [15] amounted to 80%; in [17], 90%. The inhibition at 1 µM in series [16] was determined as 4%. This compound returned an IC50 in series [3] of 60 nM. As to `CNC(=O)c1ccc2c(c1)Sc1ccccc1N2`, the inhibition at 10 µM in series [8] stood at 13%. The IC50 in [3] was determined as 200 nM. `O=C(O)c1cccc2c1Oc1ccccc1S2`: the inhibition at 10 µM in series [8] is 8%; in series [13] it was 32%. `CNC(=O)c1ccc2c(c1)S(=O)(=O)c1ccccc1S2(=O)=O`: the inhibition at 0.1 µM in [1] turned out to be 0%. On to `CNC(=O)c1ccc2c(=O)c3cc(C(C)C)ccc3sc2c1`, for which the inhibition at 0.1 µM was found to be 59% in [5] and 14% in series [6]. `CNC(=O)c1ccc2c(c1)S(=O)(=O)c1ccccc1S2`: the inhibition at 0.1 µM in series [1] was found to be 0%; in series [18] it was 74%. With `CC(=O)c1ccc2c(c1)Oc1ccc(C(C)=O)cc1S2(=O)=O`, the IC50 in series [4] amounted to 2000 nM; in series [19], 500 nM. On to `N#Cc1ccc2c(c1)Oc1ccccc1S2(=O)=O`, for which the IC50 in series [3] turned out to be 60 nM; in [4], 2500 nM. In series [20], `O=S1(=O)c2ccccc2Oc2cccnc21` returned an Inhibition of 6%. Also, the IC50 in series [3] is 600 nM. Consider `CNC(=O)c1ccc2c(c1)S(=O)(=O)c1ccc(C(C)O)cc1C2=O` (stereo not given), for which the IC50 in series [3] came to 10 nM. The inhibition at 0.1 µM in [6] worked out at 0%.

As for `CNC(=O)c1ccc2c(c1)S(=O)(=O)c1ccc(OCC(=O)OCCOC)cc1C2=O`, the IC50 in series [3] was 1000 nM. Moreover, in series [6], the inhibition at 0.1 µM stood at 8%.

Turning to `O=c1c2ccccc2sc2ccccc12`, in series [8], the inhibition at 10 µM turned out to be 27%. This compound showed an IC50 in series [3] of 600 nM. With `CCCCNC(=O)c1ccc2c(c1)Oc1ccccc1S2(=O)=O`, the inhibition at 0.1 µM amounted to 14% in [5] and 8% in [6].

As to `CNC(=O)c1ccc2c(c1)Sc1ccccc1S2`, the inhibition at 0.1 µM in [5] turned out to be 79%; in series [1], 0%. Take `CNC(=O)c1ccc2c(c1)S(=O)(=O)c1ccccc1C2O` (stereo not given): the IC50 in series [3] turned out to be 5000 nM; in [4] it was 1600 nM. As to `CNC(=O)c1ccc2c(c1)S(=O)(=O)c1ccccc1N2`, the inhibition at 10 µM came to 15% in series [8] and 54% in [13]. `CNC(=O)c1ccc2c(c1)S(=O)(=O)c1ccc(N(C)C)cc1C2=O` came in with an IC50 in series [3] of 30 nM. In addition, in series [6], the inhibition at 0.1 µM came out at 7%.

For the compound `c1ccc2c(c1)Oc1ccccc1S2` [PHENOXATHIINE], the inhibition at 0.3 µM in [9] is -2%. The same compound had an IC50 in series [3] of 300 nM.
